Here are results for 2 compounds from ChEMBL document CHEMBL4177755, “Combating Drug-Resistant Fungi with Novel Imperfectly Amphipathic Palindromic Peptides” (J Med Chem, 2018).

Calls of active or inactive are those of the source. The rule behind the calls is not given here.

Series [1] has as its system Lipid bilayer. Description: Binding affinity to phosphatidylglycerol/cardiolipin/phosphatidylethanolamine large unilamellar vesicle assessed as induction of calcein leakage at 2 to 32 uM after 15 mins by spectrofluorophotometric method. A digest of the protocol: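 Large unilamellar vesicles were made from PG/CL/PE (2:1:7), PC/PE/PI/ergosterol (5:4:1:2) or PC/cholesterol (10:1), loaded with 70 mM calcein in Tris/NaCl/EDTA buffer at pH 7.4, frozen and thawed 20 times, and extruded through 100 nm filters. Free dye was removed by gel filtration, and peptide-induced calcein release was measured.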

Series [2] has as its system Escherichia coli. Description: Disruption of cytoplasmic membrane electrical potential in Escherichia coli ATCC 25922 at MBC after 800 secs by DiSC3-5 dye-based fluorescence spectrophotometric method. Format: functional, organism-based.
Series [3] concerns Escherichia coli. Description: Antibacterial activity against Escherichia coli ATCC 25922 after 18 hrs in presence of 12.5% human heat-inactivated serum by broth dilution method. The class given is functional. As to conditions: ATCC 25922, 18 h. (In general: In broth dilution the organism is exposed to a series of concentrations in liquid medium.)
The test system of series [4] is Candida albicans. Description: Fungicidal activity against Candida albicans cgmcc 2.2086 at MFC after 5 hrs by time-kill assay. Format: functional. A digest of the protocol:
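Time-kill: E. coli ATCC 25922 or C. albicans cgmcc 2.2086 was exposed to peptide at 1× MBC/MFC. At intervals, aliquots were diluted and spread on MHA (bacteria, counted after 24 h at 37 °C) or YPDA (yeast, counted after 48 h at 28 °C). Values are means of three independent assays.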

Series [5] concerns Escherichia coli. Description: Induction of cell wall permeabilization in Escherichia coli ATCC 25922 assessed as increase in NPN uptake at 2 uM by fluorescence spectrophotometric method relative to control. Format: functional. A digest of the protocol: (§1)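 Log-phase E. coli ATCC 25922 or C. albicans cgmcc 2.2086 at OD600 0.2 in 5 mM HEPES pH 7.4 with 5 mM glucose was preloaded 30 min with 10 μM NPN, then peptide was added. Fluorescence (ex 350, em 420 nm) was followed until it plateaued and converted to % uptake against a 100% reference. Run in triplicate.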

The subject of series [6] is Candida albicans. Description: Induction of cell wall permeabilization in Candida albicans cgmcc 2.2086 assessed as increase in NPN uptake at 2 uM by fluorescence spectrophotometric method relative to control. The class given is functional. Put shortly:
as §1

The test system of series [7] is Lipid bilayer. Description: Binding affinity to phosphatidylcholine/phosphatidylethanolamine/phosphatidylinositol/ergosterol large unilamellar vesicle assessed as induction of calcein leakage after 15 mins by spectrofluorophotometric method. A digest of the protocol: (§2)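 Compositions were PG/CL/PE 2:1:7 w/w/w (E. coli membrane mimic; lines 4,5) and PC/PE/PI/ergosterol 5:4:1:2 w/w/w/w (fungal membrane mimic; lines 2,3). Lipids underwent 20 freeze–thaw cycles and were extruded through 100 nm filters; free calcein was removed by gel filtration.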

Series [8] deals with Lipid bilayer. Description: Binding affinity to phosphatidylcholine/phosphatidylethanolamine/phosphatidylinositol/ergosterol large unilamellar vesicle assessed as induction of calcein leakage at 32 uM after 15 mins by spectrofluorophotometric method relative to control. Put shortly:
as §2

Series [9] has as its system Escherichia coli. Description: Induction of membrane damage in Escherichia coli ATCC 25922 assessed as appearance of roughened and broken membrane at MBC after 1 hr by scanning electron microscopy. The class given is functional, organism-based. Put shortly: (§3)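 E. coli ATCC 25922 was treated at 1× MBC and C. albicans cgmcc 2.2086 at 1× MFC, each for 1 h. Untreated control cells were processed in parallel without peptide. Surface morphology was imaged by AFM and SEM, and ultrastructure by TEM.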

Series [10] has as its system Escherichia coli. Description: Induction of membrane damage in Escherichia coli ATCC 25922 assessed as appearance of roughened and broken membrane at MBC after 1 hr by atomic force microscopy. The class given is functional, organism-based. A digest of the protocol:
as §3

The subject of series [11] is Candida albicans. Description: Induction of membrane damage in Candida albicans cgmcc 2.2086 assessed as membrane creping at MFC after 1 hr by scanning electron microscopy. The class given is functional, organism-based. A digest of the protocol: as §3
Series [12] deals with Candida albicans. Description: Induction of membrane damage in Candida albicans cgmcc 2.2086 assessed as intracellular content leakage at MFC after 1 hr by atomic force microscopy. Format: functional, organism-based. Put shortly:
(§4)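 E. coli ATCC 25922 or C. albicans cgmcc 2.2086 were treated with peptide at 1× MBC/MFC for 1 h alongside peptide-free controls, then imaged by AFM, SEM or TEM for membrane and ultrastructural changes.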

Series [13] deals with Escherichia coli. Description: Change in membrane morphology in Escherichia coli ATCC 25922 assessed as loss of intracellular contents at MBC after 1 hr by transmission electron microscopy. Format: functional, organism-based. A digest of the protocol: as §4
Series [14] deals with Candida albicans. Description: Induction of membrane damage in Candida albicans cgmcc 2.2086 assessed as empty regions formation of cytoplasm at MFC after 1 hr by transmission electron microscopy. Format: functional, organism-based. Put shortly:
as §4

In series [15] the test system is Escherichia coli. Description: Induction of reactive oxygen species generation in Escherichia coli ATCC 25922 at 0.5 to 4 uM after 1 hr by DCFH-DA dye-based spectrofluorophotometric method. The class given is functional, organism-based. A digest of the protocol: (§5)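 E. coli ATCC 25922 and C. albicans cgmcc 2.2086 cells were exposed to a range of peptide concentrations up to 32 μM. ROS levels were read by fluorescence and expressed relative to untreated cells. Values are mean ± SEM of three independent experiments.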

Series [16] relates to Candida albicans. Description: Induction of reactive oxygen species generation in Candida albicans cgmcc 2.2086 after 1 hr by DCFH-DA dye-based spectrofluorophotometric method. Format: functional, organism-based. A digest of the protocol:
as §5

Series [17] has as its system Candida albicans. Description: Induction of reactive oxygen species generation in Candida albicans cgmcc 2.2086 at 32 uM after 1 hr by DCFH-DA dye-based spectrofluorophotometric method relative to control. Format: functional. Put shortly:
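Intracellular ROS in peptide-treated cells were compared with untreated cells; values are mean ± SEM of three independent experiments.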

Series [18] concerns Lipopolysaccharide (LPS). Description: Displacement of BODIPY-TR-cadaverine from Escherichia coli O111:B4 LPS at 4 uM after 1 hr by spectrofluorophotometric method relative to control. Put shortly:
(§6)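 Fluorescence-based displacement assay: peptide displaces BODIPY-TR-cadaverine from LPS; polymyxin B served as the LPS-binding reference.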

For series [19], the system named is Lipopolysaccharide (LPS). Description: Displacement of BODIPY-TR-cadaverine from Escherichia coli O111:B4 LPS at 8 uM after 1 hr by spectrofluorophotometric method relative to control. Put shortly: as §6
The test system of series [20] is Lipopolysaccharide (LPS). Description: Binding affinity to Escherichia coli O111:B4 LPS by SPR spectroscopy. Put shortly:
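Surface plasmon resonance with the peptide immobilized and LPS flowed over it at 3.125−25 μg/mL; binding recorded in response units (RU).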

The test system of series [21] is RAW264.7. Description: Induction of endotoxin-neutralization in mouse RAW264.7 cells assessed as inhibition of LPS-induced nitric oxide production at 16 uM after 18 hrs by Griess assay relative to control. The class given is functional. As to conditions: RAW264.7, 18 h. A digest of the protocol: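 RAW 264.7 cells were stimulated with 50 ng/mL LPS with or without peptide at various concentrations. TNF-α in supernatants was measured by ELISA and NO by Griess reagent. Mean ± SEM of three independent experiments, compared against LPS alone.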

The test system of series [22] is RAW264.7. Description: Immunostimulatory activity in mouse RAW264.7 cells assessed as induction of nitric oxide production by Griess assay. The class given is cell-based. Put shortly:
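RAW 264.7 macrophages were exposed to peptide at various concentrations. TNF-α in culture supernatants was measured by ELISA and NO by Griess reagent. Values are means ± SEM of three independent experiments.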
In general terms: The Griess reaction detects nitrite, a stable product of nitric oxide.

`CC[C@H](C)[C@H](NC(=O)CN)C(=O)NCC(=O)N[C@@H](C)C(=O)N[C@H](C(=O)N[C@@H](CC(C)C)C(=O)N[C@@H](CCCCN)C(=O)N[C@H](C(=O)N[C@@H](CC(C)C)C(=O)N[C@H](C(=O)N[C@H](C(=O)NCC(=O)N[C@@H](CC(C)C)C(=O)N1CCC[C@H]1C(=O)N[C@@H](C)C(=O)N[C@@H](CC(C)C)C(=O)N[C@H](C(=O)N[C@@H](CO)C(=O)N[C@@H](Cc1c[nH]c2ccccc12)C(=O)N[C@H](C(=O)N[C@@H](CCCCN)C(=O)N[C@@H](CCCNC(=N)N)C(=O)N[C@@H](CCCCN)C(=O)N[C@@H](CCCNC(=N)N)C(=O)N[C@@H](CCC(N)=O)C(=O)N[C@@H](CCC(N)=O)C(N)=O)[C@@H](C)CC)[C@@H](C)CC)[C@@H](C)O)[C@@H](C)O)C(C)C)C(C)C` [MELITTIN]: the result in series [1] and in [2] was Active.

As for H-RRIRIIIRIRR-NH2, the MIC – broadly, the lowest concentration that inhibits growth of the organism – in [3] is 4 µM. Moreover, the Activity in [4] is above 99.99%; in [5], above 70%; in series [6], 20%; in [7], “Dose-dependent effect”; in [8], 62%; in series [16] it was “Dose-dependent effect”. In addition, the Activity result in series [20] is “Dose-dependent effect”; in series [22] it was “Non-Toxic”. The result in [9], in [10], in series [11], in series [12], in series [13] and in series [14] was Active. In addition, the outcome in series [15] was inactive. Moreover, the “fold change (FC)” value in [17] stood at 14. Further, the inhibition – broadly, the percentage by which the read-out fell short of the control – in series [18] came to 68%; in series [19] it was 95%. In addition, the inhibition at 16 µM in series [21] came to 100%.
